Results from ChEMBL document CHEMBL1122871, “Monocyclic pteridine analogues. Inhibition of Escherichia coli dihydropteroate synthase by 6-amino-5-nitrosoisocytosines” (J Med Chem, 1985).

How the values were obtained:
Dihydropteroate synthase [1] = biological target: T1, Dihydropteroate synthase (Escherichia coli K-12, UniProt P0AC13); assay: (§1) In vitro inhibition of dihydropteroate synthase from Escherichia coli.; settings: read-out: I50
T1 sequence (P0AC13 whole entry): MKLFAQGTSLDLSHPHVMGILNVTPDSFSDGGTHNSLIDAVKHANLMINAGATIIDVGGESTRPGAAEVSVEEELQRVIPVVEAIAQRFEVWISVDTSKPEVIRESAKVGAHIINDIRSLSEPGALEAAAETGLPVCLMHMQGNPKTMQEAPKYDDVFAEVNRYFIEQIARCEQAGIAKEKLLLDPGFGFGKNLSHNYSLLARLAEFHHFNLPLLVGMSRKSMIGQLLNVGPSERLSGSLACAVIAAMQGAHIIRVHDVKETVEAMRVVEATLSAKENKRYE
Method in brief: (§2)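 Partially purified synthase from E. coli B. The assay used [14C]carboxy-p-aminobenzoic acid as substrate. Paper chromatography separated radiolabelled dihydropteroate from unreacted substrate. Results were given as the micromolar concentration giving 50% inhibition, or as percent inhibition at a stated concentration.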

[2] = biological target: T2, Dihydropteroate synthase (Escherichia coli K-12) (UniProt P0AC13); assay: as §1; parameters: concentration or dose not given beside the values; settings: concentration not given here; method in brief: as §2
T2 sequence (whole entry): T1 sequence (P0AC13 whole entry)

[3] = biological target: T2, Dihydropteroate synthase (Escherichia coli K-12); assay: Kinetic constant for synthase inhibition
Method in brief: (§3)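 Kinetic runs varied either the pterin substrate or PABA across inhibitor levels. Velocity was nmol dihydropteroate formed in a 12-min incubation at 37 °C, plotted as double reciprocals. Data were computer-fitted to competitive or noncompetitive inhibition models and statistically tested for fit to each model.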

Dihydropteroate synthase [4] = biological target: T1, Dihydropteroate synthase; assay: Inhibitory activity against binding of para-aminobenzoic acid to synthase; settings: read-out: I50; method in brief: as §3
[5] = biological target: T2, Dihydropteroate synthase (Escherichia coli K-12); assay: In vitro percent inhibition of dihydropteroate synthase from Escherichia coli at 20 uM; method in brief: as §2

Structure (SMILES) | IC50 (Dihydropteroate synthase [1]) [µM] | other results
CC(C)Nc1nc(N)nc(O)c1N=O | 208 | –
Nc1nc(O)c(N=O)c(Nc2ccccc2)n1 | > 100 | inhibition [2]: < 10%
CNc1nc(N)nc(O)c1C=O | > 300 | inhibition [2]: < 10%
Nc1nc(O)c(N=O)c(O)n1 | > 200 | inhibition [2]: < 10%
N#Cc1c(O)nc(N)nc1NCCCCc1ccccc1 | 290 | –
CSc1nc(N)nc(O)c1N=O | – | inhibition [5]: 17%
Nc1nc(O)c(C=O)c(NCCCCc2ccccc2)n1 | > 100 | inhibition [2]: < 10%
CCN(CC)c1nc(N)nc(O)c1N=O | 197 | –
CNc1cc(O)nc(N)n1 | > 110 | inhibition [2]: < 10%
Cc1cc(NS(=O)(=O)c2ccc(N)cc2)no1 [SULFAMETHOXAZOLE] | 4.7 | –
Nc1nccc(O)n1 | > 500 | inhibition [2]: < 10%

Now from value to compound, other results behind:

IC50 (Dihydropteroate synthase [1]) [µM] | Structure (SMILES) | other results
35 | Nc1nc(O)c(N=O)c(NCCCO)n1 | –
12.9 | Nc1nc(O)c(N=O)c(NCc2ccccc2)n1 | –
21 | Nc1nc(O)c([N+](=O)[O-])c(NCCCCc2ccccc2)n1 | –
3.7 | Nc1nc(O)c(N=O)c(NCCCOc2ccccc2)n1 | Kis [3]: 0.69 µM
2.5 | Nc1ccc(S(=O)(=O)Nc2nccs2)cc1 [SULFATHIAZOLE] | –
4.2 | Nc1nc(O)c(N=O)c(NCCc2ccccc2)n1 | –
5.8 | Nc1nc(N)c(N=O)c(=O)[nH]1 | –
5.9 | Nc1nc(O)c(N=O)c(NCCCCCc2ccccc2)n1 | –
1.6 | CNc1nc(N)nc(O)c1N=O | Kis [3]: 0.085 µM
7.8 | Nc1nc(O)c(N=O)c(NCCCc2ccccc2)n1 | –
9 | Nc1nc(O)c(N=O)c(NCCCCCCc2ccccc2)n1 | –
1.4 | Nc1nc(O)c(N=O)c(NCCCCCCCc2ccccc2)n1 | IC50 (Dihydropteroate synthase [4]): 1.4 µM
18 | Nc1nc(O)c(N=O)c(NCCCS(=O)(=O)c2ccccc2)n1 | –
11 | CCNc1nc(N)nc(O)c1N=O | –
2.5 | Nc1nc(O)c(N=O)c(NCCCCc2ccccc2)n1 | –
2.8 | CNc1nc(N)[nH]c(=O)c1[N+](=O)[O-] | –
